Reference: ChEMBL document CHEMBL4706730, “A Set of Highly Sensitive Sirtuin Fluorescence Probes for Screening Small-Molecular Sirtuin Defatty-Acylase Inhibitors” (ACS Med Chem Lett, 2021)
Active and inactive are the calls of the source. The rule behind the calls is not given here. Numbered stars: 1 amine (or outer) side, 2 acyl side, 3 side chain; on linkers, the order of the positions; unused ones are H or OH. Square brackets hold non-standard residues; d marks the D form. Peptide text beside a SMILES is read from it. * marks the point of attachment. X1 = O=C(O)c1cc(NC(=S)*)ccc1-c1c2ccc(=O)cc-2oc2cc(O)ccc12; X2 = CN(CCC(=O)*)c1ccc(/N=N/c2ccc([N+](=O)[O-])cc2)cc1; Achc(trans-4) = O=C([C@H]1CC[C@H](N[*:1])CC1)[*:2]; X3 = CN(C)c1ccc(/N=N/c2ccc(CCC(=O)*)cc2)cc1; X5 = O=C(Cc1ccc(/N=N/c2ccc(O)cc2)cc1)*

Experiments:
[1] = biological target: T1, NAD-dependent protein deacetylase sirtuin-2 (Homo sapiens) (UniProt Q8IXJ6); assay: Inhibition of 5-(3-((1r,4r)-4-((5S,8S,11S,14S,17S,20S,29S)-11-((1H-imidazol-4-yl)methyl)-1,33-diamino-5-carbamoyl-17-(4-(4-(4-((4-(dimethylamino)phenyl)diazenyl)phenyl)butanamido)butyl)-8,14-bis(3-guanidinopropyl)-20-methyl-7,10,13,16,19,22,25,28-octaoxo-6,9,12,15,18,21,24,27-octaazatritriacontan-29-ylcarbamoyl)cyclohexyl)thioureido)-2-(6-hydroxy-3-oxo-3H-xanthen-9-yl)benzoic acid binding to SIRT2 (unknown origin) at 10 uM measured after 2 hrs in presence of NAD+ by fluorometric method relative to control
T1 sequence (whole entry): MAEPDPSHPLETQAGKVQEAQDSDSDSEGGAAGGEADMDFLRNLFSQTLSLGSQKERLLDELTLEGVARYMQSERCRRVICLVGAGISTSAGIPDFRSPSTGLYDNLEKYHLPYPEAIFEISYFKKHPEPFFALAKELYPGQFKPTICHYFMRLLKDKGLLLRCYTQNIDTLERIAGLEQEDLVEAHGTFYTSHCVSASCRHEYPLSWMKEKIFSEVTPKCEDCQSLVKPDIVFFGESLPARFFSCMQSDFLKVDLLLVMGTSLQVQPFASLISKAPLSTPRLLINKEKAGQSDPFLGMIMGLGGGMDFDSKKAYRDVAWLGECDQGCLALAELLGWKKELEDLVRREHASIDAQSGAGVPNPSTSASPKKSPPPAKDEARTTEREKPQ
How it was run: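 In the primary library screen, 384-well plates held SIRT2 with the Dabcyl-BH/H4K16 one-step FRET probe. Each compound was tested at 10 μM with 0.5% DMSO, and inhibition was taken from the fluorescence signal.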

[2] = biological target: T2, NAD-dependent protein deacetylase sirtuin-2 (Homo sapiens, UniProt Q8IXJ6); assay: Inhibition of 5-(3-((1r,4r)-4-((5S,8S,11S,14S,17S,20S,29S)-11-((1H-imidazol-4-yl)methyl)-1,33-diamino-5-carbamoyl-17-(4-(4-(4-((4-(dimethylamino)phenyl)diazenyl)phenyl)butanamido)butyl)-8,14-bis(3-guanidinopropyl)-20-methyl-7,10,13,16,19,22,25,28-octaoxo-6,9,12,15,18,21,24,27-octaazatritriacontan-29-ylcarbamoyl)cyclohexyl)thioureido)-2-(6-hydroxy-3-oxo-3H-xanthen-9-yl)benzoic acid binding to SIRT2 (unknown origin) measured after 2 hrs in presence of NAD+ by fluorometric method
T2 sequence (Q8IXJ6 whole entry): T1 sequence (whole entry)
How it was run: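 The second screen used the same SIRT2 one-step FRET probe conditions, validated at 2.92 nM SIRT2. Compounds were tested over a range of concentrations to check dose-dependency, and the IC50 was derived from the dose–response curve.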

[3] = biological target: T3, NAD-dependent protein deacetylase sirtuin-3, mitochondrial (Homo sapiens) (UniProt Q9NTG7); assay: Binding affinity to SIRT3 (unknown origin) assessed as increase in fluorescence intensity at 2.5 uM measured at 5 mins interval for 1 hr in presence of NAD+ by fluorometric method relative to control
T3 sequence (whole entry): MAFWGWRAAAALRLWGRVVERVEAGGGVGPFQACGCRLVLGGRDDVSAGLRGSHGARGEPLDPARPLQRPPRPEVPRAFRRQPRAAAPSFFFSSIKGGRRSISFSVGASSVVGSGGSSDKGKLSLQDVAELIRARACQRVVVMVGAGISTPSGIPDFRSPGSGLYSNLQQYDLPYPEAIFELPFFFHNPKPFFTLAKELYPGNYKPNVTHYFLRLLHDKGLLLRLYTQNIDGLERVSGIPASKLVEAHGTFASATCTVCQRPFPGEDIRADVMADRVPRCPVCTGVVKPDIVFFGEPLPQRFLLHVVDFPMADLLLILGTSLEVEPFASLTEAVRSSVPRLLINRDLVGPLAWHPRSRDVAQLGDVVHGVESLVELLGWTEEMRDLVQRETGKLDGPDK
How it was run: (§1)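 Each FITC/quencher FRET peptide probe was incubated with recombinant SIRT1–7 in 96-well half-area plates at 37 °C for 1 h. The fluorescence increase is reported as a fold change, SIRT(+) signal over SIRT(−) signal, after 1 h.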

[4] = biological target: T1, NAD-dependent protein deacetylase sirtuin-2 (Homo sapiens); assay: Binding affinity to SIRT2 (unknown origin) assessed as increase in fluorescence intensity at 2.5 uM measured at 5 mins interval for 1 hr in presence of NAD+ by fluorometric method relative to control; how it was run: as §1
[5] = biological target: NAD-dependent protein deacylase sirtuin-5, mitochondrial (Homo sapiens) (UniProt Q9NXA8); assay: Binding affinity to SIRT5 (unknown origin) assessed as increase in fluorescence intensity at 2.5 uM measured at 5 mins interval for 1 hr in presence of NAD+ by fluorometric method relative to control; how it was run: as §1
[6] = biological target: T4, NAD-dependent protein deacetylase sirtuin-7 (Homo sapiens) (UniProt Q9NRC8); assay: Binding affinity to SIRT7 (unknown origin) assessed as increase in fluorescence intensity at 2.5 uM measured at 5 mins interval for 1 hr in presence of NAD+ by fluorometric method relative to control; how it was run: as §1
T4 sequence (whole entry): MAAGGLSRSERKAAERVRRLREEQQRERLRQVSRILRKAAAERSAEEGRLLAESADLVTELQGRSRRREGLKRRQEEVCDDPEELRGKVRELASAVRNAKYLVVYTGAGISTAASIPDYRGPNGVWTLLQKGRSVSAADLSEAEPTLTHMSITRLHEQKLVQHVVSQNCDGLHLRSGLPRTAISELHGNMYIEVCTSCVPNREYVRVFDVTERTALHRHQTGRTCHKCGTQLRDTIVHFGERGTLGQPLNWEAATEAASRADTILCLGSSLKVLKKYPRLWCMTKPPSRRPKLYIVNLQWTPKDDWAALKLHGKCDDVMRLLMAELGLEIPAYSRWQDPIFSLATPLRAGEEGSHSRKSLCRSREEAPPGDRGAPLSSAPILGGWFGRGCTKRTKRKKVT

[7] = biological target: NAD-dependent protein deacylase sirtuin-6 (Homo sapiens) (UniProt Q8N6T7); assay: Binding affinity to SIRT6 (unknown origin) assessed as increase in fluorescence intensity at 2.5 uM measured at 5 mins interval for 1 hr in presence of NAD+ by fluorometric method relative to control; how it was run: as §1
[8] = biological target: T5, NAD-dependent protein deacetylase sirtuin-1 (Homo sapiens) (UniProt Q96EB6); assay: Binding affinity to SIRT1 (unknown origin) assessed as increase in fluorescence intensity at 2.5 uM measured at 5 mins interval for 1 hr in presence of NAD+ by fluorometric method relative to control; how it was run: as §1
T5 sequence (whole entry): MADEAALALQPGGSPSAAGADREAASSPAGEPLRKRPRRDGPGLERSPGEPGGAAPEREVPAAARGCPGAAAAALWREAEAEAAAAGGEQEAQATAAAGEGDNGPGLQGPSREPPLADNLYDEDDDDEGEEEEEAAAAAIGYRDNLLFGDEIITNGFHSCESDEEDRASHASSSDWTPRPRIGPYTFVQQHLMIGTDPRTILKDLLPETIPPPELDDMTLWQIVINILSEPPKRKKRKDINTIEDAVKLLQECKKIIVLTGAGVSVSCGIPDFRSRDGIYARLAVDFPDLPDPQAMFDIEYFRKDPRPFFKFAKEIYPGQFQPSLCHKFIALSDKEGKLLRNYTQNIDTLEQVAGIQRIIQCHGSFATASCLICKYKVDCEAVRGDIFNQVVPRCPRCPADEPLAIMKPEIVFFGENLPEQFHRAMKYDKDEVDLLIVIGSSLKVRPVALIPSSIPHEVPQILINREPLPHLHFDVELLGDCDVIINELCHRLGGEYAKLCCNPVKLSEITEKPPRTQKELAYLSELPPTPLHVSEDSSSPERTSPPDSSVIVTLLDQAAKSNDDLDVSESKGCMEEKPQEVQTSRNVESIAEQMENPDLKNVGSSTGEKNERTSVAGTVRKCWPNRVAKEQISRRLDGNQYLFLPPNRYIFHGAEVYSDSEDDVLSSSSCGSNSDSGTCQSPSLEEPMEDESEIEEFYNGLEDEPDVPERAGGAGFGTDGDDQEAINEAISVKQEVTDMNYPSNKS

[9] = biological target: T6, NAD-dependent protein lipoamidase sirtuin-4, mitochondrial (Homo sapiens) (UniProt Q9Y6E7); assay: Binding affinity to SIRT4 (unknown origin) assessed as increase in fluorescence intensity at 2.5 uM measured at 5 mins interval for 1 hr in presence of NAD+ by fluorometric method relative to control; how it was run: as §1
T6 sequence (whole entry): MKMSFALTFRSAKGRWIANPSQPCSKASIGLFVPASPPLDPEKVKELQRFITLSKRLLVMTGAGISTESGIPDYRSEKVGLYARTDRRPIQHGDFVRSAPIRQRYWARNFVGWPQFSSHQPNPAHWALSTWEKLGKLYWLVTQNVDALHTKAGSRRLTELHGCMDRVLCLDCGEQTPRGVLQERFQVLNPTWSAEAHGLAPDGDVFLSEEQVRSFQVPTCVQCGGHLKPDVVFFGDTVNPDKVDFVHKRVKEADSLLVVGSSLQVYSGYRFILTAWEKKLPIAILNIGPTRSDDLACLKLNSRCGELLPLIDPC

[10] = biological target: T1, NAD-dependent protein deacetylase sirtuin-2 (Homo sapiens); assay: Binding affinity to SIRT2 (unknown origin) assessed as increase in fluorescence intensity at 2.92 to 8.75 nM measured at 5 mins interval for 4 hrs in presence of NAD+ by fluorometric method; settings: dose 2.92-8.75 nM
[11] = biological target: T1, NAD-dependent protein deacetylase sirtuin-2 (Homo sapiens); assay: Binding affinity to SIRT2 (unknown origin) assessed as increase in fluorescence intensity measured at 5 mins interval for 1 hr in presence of NAD+ by fluorometric method

Sequence of NAD-dependent protein deacylase sirtuin-6 (Homo sapiens) (Q8N6T7 whole entry): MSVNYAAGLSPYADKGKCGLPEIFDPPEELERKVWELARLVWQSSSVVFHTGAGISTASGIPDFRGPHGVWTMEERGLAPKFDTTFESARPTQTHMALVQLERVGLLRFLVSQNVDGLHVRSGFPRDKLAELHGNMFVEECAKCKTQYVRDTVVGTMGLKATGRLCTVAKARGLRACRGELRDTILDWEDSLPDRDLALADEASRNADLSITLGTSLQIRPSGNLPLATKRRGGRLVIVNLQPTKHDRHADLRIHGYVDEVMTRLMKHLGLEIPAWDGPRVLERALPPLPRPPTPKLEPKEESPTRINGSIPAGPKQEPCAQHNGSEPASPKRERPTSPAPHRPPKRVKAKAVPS
Sequence of NAD-dependent protein deacylase sirtuin-5, mitochondrial (Homo sapiens) (Q9NXA8 37-310 limits assumed): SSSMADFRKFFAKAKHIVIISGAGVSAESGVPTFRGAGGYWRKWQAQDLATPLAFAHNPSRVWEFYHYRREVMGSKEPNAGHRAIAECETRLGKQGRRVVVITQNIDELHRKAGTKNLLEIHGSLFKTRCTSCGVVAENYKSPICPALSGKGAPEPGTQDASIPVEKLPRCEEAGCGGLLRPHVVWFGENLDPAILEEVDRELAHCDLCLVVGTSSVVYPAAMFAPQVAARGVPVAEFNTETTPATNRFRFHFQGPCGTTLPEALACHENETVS

| SMILES | inhibition [1] [%] | IC50 [2] [nM] | fold change (FC) [3] | fold change (FC) [4] | fold change (FC) [5] | fold change (FC) [6] | fold change (FC) [7] | fold change (FC) [8] | fold change (FC) [9] | Activity [10] | Activity [11] |
| --- | --- | --- | --- | --- | --- | --- | --- | --- | --- | --- | --- |
| O=C1CCCCC1C1(O)C(=O)Nc2ccccc21 (configuration not stated) | > 35 |  |  |  |  |  |  |  |  |  |  |
| CC[C@H](C)[C@H](NC(=O)[C@H](CCCNC(=N)N)NC(C)=O)C(=O)N[C@@H](CCCCNC(=O)Cc1ccc(/N=N/c2ccc(O)cc2)cc1)C(=O)N[C@@H](CCCNC(=N)N)C(=O)N[C@@H](Cc1ccc(O)cc1)C(N)=O (Ac-RIK(X5)RY-NH2) |  | 7 |  |  |  |  |  |  |  |  |  |
| C=C(C)Cn1c(NCCO)nc2c1c(=O)[nH]c(=O)n2C | > 35 |  |  |  |  |  |  |  |  |  |  |
| C[C@H](NC(=O)[C@@H]1CCCN1C(=O)[C@H](C)NC(=O)[C@H]1CC[C@H](NC(=S)Nc2ccc(-c3c4ccc(=O)cc-4oc4cc(O)ccc34)c(C(=O)O)c2)CC1)C(=O)N1CCC[C@H]1C(=O)N[C@@H](CCCCNC(=O)CCN(C)c1ccc(/N=N/c2ccc([N+](=O)[O-])cc2)cc1)C(=O)N[C@@H](CCCCN)C(=O)NCC(=O)N[C@@H](CO)C(=O)N[C@@H](CCCCN)C(N)=O (X1-[Achc(trans-4)]APAPK(X2)KGSK-NH2) |  |  | 12.3 | 3.83 | 0.99 | 1.01 | 3.51 | 5 | 1.18 |  |  |
| C[C@H](NC(=O)CNC(=O)CNC(=O)[C@H](CCCCN)NC(=O)[C@H]1CC[C@H](NC(=S)Nc2ccc(-c3c4ccc(=O)cc-4oc4cc(O)ccc34)c(C(=O)O)c2)CC1)C(=O)N[C@@H](CCCCNC(=O)CCCc1ccc(/N=N/c2ccc(N(C)C)cc2)cc1)C(=O)N[C@@H](CCCNC(=N)N)C(=O)N[C@@H](Cc1c[nH]cn1)C(=O)N[C@@H](CCCNC(=N)N)C(=O)N[C@@H](CCCCN)C(N)=O |  |  |  | 12 | 1.06 | 1 | 2.21 | 14.2 | 1.11 | Active | Dose-dependent effect |
| CC[C@H](C)[C@H](NC(=O)[C@H](CCCNC(=N)N)NC(=O)[C@H](Cc1ccc(O)cc1)NC(=O)[C@H](CC(=O)O)NC(=O)[C@H]1CC[C@H](NC(=S)Nc2ccc(-c3c4ccc(=O)cc-4oc4cc(O)ccc34)c(C(=O)O)c2)CC1)C(=O)N[C@@H](CCCCNC(=O)CCc1ccc(/N=N/c2ccc(N(C)C)cc2)cc1)C(=O)N[C@@H](CCCNC(=N)N)C(=O)N[C@@H](Cc1ccc(O)cc1)C(=O)N[C@@H](Cc1c[nH]cn1)C(=O)N[C@H](C(N)=O)[C@@H](C)O (X1-[Achc(trans-4)]DYRIK(X3)RYHT-NH2) |  |  | 1.96 | 1.92 | 1.09 | 1.01 | 1.05 | 4.76 | 1.11 |  |  |
| CC[C@H](C)[C@H](NC(=O)[C@H](CCCNC(=N)N)NC(=O)[C@H](Cc1ccccc1)NC(=O)[C@H](CC(N)=O)NC(=O)[C@H]1CC[C@H](NC(=S)Nc2ccc(-c3c4ccc(=O)cc-4oc4cc(O)ccc34)c(C(=O)O)c2)CC1)C(=O)N[C@@H](CCCCNC(=O)CCc1ccc(/N=N/c2ccc(N(C)C)cc2)cc1)C(=O)N[C@@H](CCCNC(=N)N)C(=O)N[C@@H](Cc1ccc(O)cc1)C(=O)N[C@@H](CO)C(=O)N[C@@H](CC(N)=O)C(N)=O (X1-[Achc(trans-4)]NFRIK(X3)RYSN-NH2) |  |  | 1.92 | 1.85 | 1.11 | 1.04 | 1.07 | 4.79 | 1.14 |  |  |
